Data reported in ChEMBL document CHEMBL1914320, “C4-alkylthiols with activity against Moraxella catarrhalis and Mycobacterium tuberculosis” (Bioorg Med Chem, 2011).
Converted amounts (≈) assume the structure as drawn. The source made the active and inactive calls. No cut-off for these calls is given here.

What was measured:
Moraxella catarrhalis [1] = assay: Antibacterial activity against beta-lactamase producing Moraxella catarrhalis isolate 1 at 10 ug/disc after overnight incubation by disc diffusion assay; assay type: functional; details: for zone of inhibition at 10 µg/disc: read-out: IZ
How it was run: (§1)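 Isolates were held at −80 °C. Five colonies were suspended in Mueller-Hinton broth to a 0.5 McFarland density and swabbed onto MH agar. Discs carried 10 μg compound, applied in methanol and dried at room temperature. Plates were incubated overnight at 37 °C, and the zone of inhibition was measured in mm from the disc edge. Controls were methanol-only and penicillin discs. Run blinded, in triplicate.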

Moraxella catarrhalis [2] = assay: Antibacterial activity against beta-lactamase producing Moraxella catarrhalis isolate 2 at 10 ug/disc after overnight incubation by disc diffusion assay; assay type: functional; details: for zone of inhibition at 10 µg/disc: read-out: IZ; how it was run: as §1
Moraxella catarrhalis [3] = assay: Antibacterial activity against beta-lactamase producing Moraxella catarrhalis isolate 3 at 10 ug/disc after overnight incubation by disc diffusion assay; assay type: functional; details: for zone of inhibition at 10 µg/disc: read-out: IZ; how it was run: as §1
Moraxella catarrhalis [4] = assay: Antibacterial activity against beta-lactamase producing Moraxella catarrhalis isolate 4 at 10 ug/disc after overnight incubation by disc diffusion assay; assay type: functional; details: for zone of inhibition at 10 µg/disc: read-out: IZ; how it was run: as §1
Moraxella catarrhalis [5] = assay: Antibacterial activity against beta-lactamase producing Moraxella catarrhalis isolate 5 at 10 ug/disc after overnight incubation by disc diffusion assay; assay type: functional; details: for zone of inhibition at 10 µg/disc: read-out: IZ; how it was run: as §1
Moraxella catarrhalis [6] = assay: Antibacterial activity against beta-lactamase producing Moraxella catarrhalis isolate 1 after 48 hrs incubation by microdilution broth method; assay type: functional; details: isolate 1, 48 h
How it was run: (§2)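 Broth microdilution followed CLSI guidelines. Compound was dissolved in 95% ethanol, diluted at least 10-fold into Mueller-Hinton broth, then serially two-fold diluted from 500 to 15.6 μg/mL. Actively growing culture was added at 5 × 10^5 cells/mL. Plates ran 48 h at 37 °C, scored for visible growth at 24 and 48 h. MIC was the lowest concentration without growth. For MBC, 10 μL from each clear well was plated on MH agar. Controls were ethanol and penicillin. Triplicate.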

Moraxella catarrhalis [7] = assay: Antibacterial activity against beta-lactamase producing Moraxella catarrhalis isolate 2 after 48 hrs incubation by microdilution broth method; assay type: functional; details: isolate 2, 48 h; how it was run: as §2
Moraxella catarrhalis [8] = assay: Antibacterial activity against beta-lactamase producing Moraxella catarrhalis isolate 3 after 48 hrs incubation by microdilution broth method; assay type: functional; details: isolate 3, 48 h; how it was run: as §2
Moraxella catarrhalis [9] = assay: Antibacterial activity against beta-lactamase producing Moraxella catarrhalis isolate 4 after 48 hrs incubation by microdilution broth method; assay type: functional; details: isolate 4, 48 h; how it was run: as §2
Moraxella catarrhalis [10] = assay: Antibacterial activity against beta-lactamase producing Moraxella catarrhalis isolate 5 after 48 hrs incubation by microdilution broth method; assay type: functional; details: isolate 5, 48 h; how it was run: as §2
Moraxella catarrhalis [11] = assay: Antibacterial activity against beta-lactamase producing Moraxella catarrhalis isolate 6 after 48 hrs incubation by microdilution broth method; assay type: functional; details: isolate 6, 48 h; how it was run: as §2
[12] = system: Mycobacterium tuberculosis; assay: Antimycobacterial activity against wild type Mycobacterium tuberculosis H37Rv by Alamar blue assay; assay type: functional
Escherichia coli [13] = assay: Antibacterial activity against non-beta-lactamase producing Escherichia coli ATCC 25922 at 10 ug/disc after overnight incubation by disc diffusion assay; assay type: functional, organism-based; how it was run: as §1
Pseudomonas aeruginosa [14] = assay: Antibacterial activity against non-beta-lactamase producing Pseudomonas aeruginosa ATCC 27853 at 10 ug/disc after overnight incubation by disc diffusion assay; assay type: functional, organism-based; how it was run: as §1
Staphylococcus aureus [15] = assay: Antibacterial activity against non-beta-lactamase producing Staphylococcus aureus ATCC 25923 at 10 ug/disc after overnight incubation by disc diffusion assay; assay type: functional, organism-based; how it was run: as §1
Enterococcus faecalis [16] = assay: Antibacterial activity against non-beta-lactamase producing Enterococcus faecalis ATCC 29212 at 10 ug/disc after overnight incubation by disc diffusion assay; assay type: functional, organism-based; how it was run: as §1
Escherichia coli [17] = assay: Antibacterial activity against non-beta-lactamase producing Escherichia coli ATCC 25922 after 48 hrs by microdilution broth method; assay type: functional, organism-based; how it was run: as §2
Pseudomonas aeruginosa [18] = assay: Antibacterial activity against non-beta-lactamase producing Pseudomonas aeruginosa ATCC 27853 after 48 hrs by microdilution broth method; assay type: functional, organism-based; how it was run: as §2
Staphylococcus aureus [19] = assay: Antibacterial activity against non-beta-lactamase producing Staphylococcus aureus ATCC 25923 after 48 hrs by microdilution broth method; assay type: functional, organism-based; how it was run: as §2
Enterococcus faecalis [20] = assay: Antibacterial activity against non-beta-lactamase producing Enterococcus faecalis ATCC 29212 after 48 hrs by microdilution broth method; assay type: functional, organism-based; how it was run: as §2
Moraxella catarrhalis [21] = assay: Antibacterial activity against beta-lactamase producing Moraxella catarrhalis isolate 1 at 10 ug/disc after overnight incubation by disc diffusion assay in presence of 1 mol equiv of glutathione; assay type: functional; details: for zone of inhibition at 10 µg/disc: read-out: IZ
Moraxella catarrhalis [22] = assay: Antibacterial activity against beta-lactamase producing Moraxella catarrhalis isolate 2 at 10 ug/disc after overnight incubation by disc diffusion assay in presence of 1 mol equiv of glutathione; assay type: functional; details: read-out: IZ
Moraxella catarrhalis [23] = assay: Antibacterial activity against beta-lactamase producing Moraxella catarrhalis isolate 3 at 10 ug/disc after overnight incubation by disc diffusion assay in presence of 1 mol equiv of glutathione; assay type: functional; details: for zone of inhibition at 10 µg/disc: read-out: IZ
Moraxella catarrhalis [24] = assay: Antibacterial activity against beta-lactamase producing Moraxella catarrhalis isolate 4 at 10 ug/disc after overnight incubation by disc diffusion assay in presence of 1 mol equiv of glutathione; assay type: functional; details: read-out: IZ
Moraxella catarrhalis [25] = assay: Antibacterial activity against beta-lactamase producing Moraxella catarrhalis isolate 5 at 10 ug/disc after overnight incubation by disc diffusion assay in presence of 1 mol equiv of glutathione; assay type: functional; details: read-out: IZ
Moraxella catarrhalis [26] = assay: Antibacterial activity against beta-lactamase producing Moraxella catarrhalis isolate 6 at 10 ug/disc after overnight incubation by disc diffusion assay in presence of 1 mol equiv of glutathione; assay type: functional; details: for zone of inhibition at 10 µg/disc: read-out: IZ
Moraxella catarrhalis [27] = assay: Antibacterial activity against beta-lactamase producing Moraxella catarrhalis isolate 6 at 10 ug/disc after overnight incubation by disc diffusion assay; assay type: functional; details: for zone of inhibition at 10 µg/disc: read-out: IZ; how it was run: as §1

Compound: O=C1CC(Sc2cccs2)N1 (racemic)
- inhibition zone (IZ) (Moraxella catarrhalis [1]): inactive
- inhibition zone (IZ) (Moraxella catarrhalis [2]): inactive
- inhibition zone (IZ) (Moraxella catarrhalis [3]): inactive
- inhibition zone (IZ) (Moraxella catarrhalis [4]): inactive
- inhibition zone (IZ) (Moraxella catarrhalis [5]): inactive
- MBC (Moraxella catarrhalis [6]): > 500 µg/mL
- MBC (Moraxella catarrhalis [7]): > 500 µg/mL
- MBC (Moraxella catarrhalis [8]): 500 µg/mL (≈ 2700 µM)
- MBC (Moraxella catarrhalis [9]): 500 µg/mL (≈ 2700 µM)
- MBC (Moraxella catarrhalis [10]): 500 µg/mL (≈ 2700 µM)
- MBC (Moraxella catarrhalis [11]): > 500 µg/mL
- MBC [12]: 100 µg/mL (≈ 540 µM)
- Activity (Escherichia coli [13]): inactive
- Activity (Pseudomonas aeruginosa [14]): inactive
- Activity (Staphylococcus aureus [15]): inactive
- Activity (Enterococcus faecalis [16]): inactive
- Activity (Escherichia coli [17]): inactive
- Activity (Pseudomonas aeruginosa [18]): inactive
- Activity (Staphylococcus aureus [19]): inactive
- Activity (Enterococcus faecalis [20]): inactive

Compound: CC(=O)SC1CC(=O)N1 (racemic)
- zone of inhibition at 10 µg/disc (Moraxella catarrhalis [1]): 19 mm
- zone of inhibition at 10 µg/disc (Moraxella catarrhalis [2]): 20 mm
- zone of inhibition at 10 µg/disc (Moraxella catarrhalis [3]): 24 mm
- zone of inhibition at 10 µg/disc (Moraxella catarrhalis [4]): 26 mm
- zone of inhibition at 10 µg/disc (Moraxella catarrhalis [5]): 28 mm
- zone of inhibition at 10 µg/disc (Moraxella catarrhalis [21]): 16 mm
- zone of inhibition at 10 µg/disc (Moraxella catarrhalis [22]): 19 mm
- zone of inhibition at 10 µg/disc (Moraxella catarrhalis [23]): 19 mm
- zone of inhibition at 10 µg/disc (Moraxella catarrhalis [24]): 22 mm
- zone of inhibition at 10 µg/disc (Moraxella catarrhalis [25]): 24 mm
- zone of inhibition at 10 µg/disc (Moraxella catarrhalis [26]): 19 mm
- Activity (Escherichia coli [13]): inactive
- Activity (Pseudomonas aeruginosa [14]): inactive
- Activity (Staphylococcus aureus [15]): inactive
- Activity (Enterococcus faecalis [16]): inactive
- Activity (Escherichia coli [17]): inactive
- Activity (Pseudomonas aeruginosa [18]): inactive
- Activity (Staphylococcus aureus [19]): inactive
- Activity (Enterococcus faecalis [20]): inactive
- zone of inhibition at 10 µg/disc (Moraxella catarrhalis [27]): 20 mm

Compound: O=C1CC(Sc2ccc(S)cc2)N1 (racemic)
- inhibition zone (IZ) (Moraxella catarrhalis [1]): inactive
- zone of inhibition at 10 µg/disc (Moraxella catarrhalis [2]): 8 mm
- inhibition zone (IZ) (Moraxella catarrhalis [3]): inactive
- zone of inhibition at 10 µg/disc (Moraxella catarrhalis [4]): 7 mm
- zone of inhibition at 10 µg/disc (Moraxella catarrhalis [5]): 8 mm
- zone of inhibition at 10 µg/disc (Moraxella catarrhalis [21]): 7 mm
- zone of inhibition at 10 µg/disc (Moraxella catarrhalis [22]): 7 mm
- inhibition zone (IZ) (Moraxella catarrhalis [23]): inactive
- zone of inhibition at 10 µg/disc (Moraxella catarrhalis [24]): 7 mm
- zone of inhibition at 10 µg/disc (Moraxella catarrhalis [25]): 7 mm
- inhibition zone (IZ) (Moraxella catarrhalis [26]): inactive
- MBC (Moraxella catarrhalis [6]): 250 µg/mL (≈ 1180 µM)
- MBC (Moraxella catarrhalis [7]): 125 µg/mL (≈ 592 µM)
- MBC (Moraxella catarrhalis [8]): 125 µg/mL (≈ 592 µM)
- MBC (Moraxella catarrhalis [9]): 500 µg/mL (≈ 2370 µM)
- MBC (Moraxella catarrhalis [10]): 125 µg/mL (≈ 592 µM)
- MBC (Moraxella catarrhalis [11]): 125 µg/mL (≈ 592 µM)
- MBC [12]: 25 µg/mL (≈ 118 µM)
- Activity (Escherichia coli [13]): inactive
- Activity (Pseudomonas aeruginosa [14]): inactive
- Activity (Staphylococcus aureus [15]): inactive
- Activity (Enterococcus faecalis [16]): inactive
- Activity (Escherichia coli [17]): inactive
- Activity (Pseudomonas aeruginosa [18]): inactive
- Activity (Staphylococcus aureus [19]): inactive
- Activity (Enterococcus faecalis [20]): inactive
- inhibition zone (IZ) (Moraxella catarrhalis [27]): inactive

Compound: O=C1CC(Sc2ccc(O)cc2)N1S(=O)(=O)O (racemic)
- zone of inhibition at 10 µg/disc (Moraxella catarrhalis [1]): 13 mm
- zone of inhibition at 10 µg/disc (Moraxella catarrhalis [2]): 9 mm
- zone of inhibition at 10 µg/disc (Moraxella catarrhalis [3]): 7 mm
- zone of inhibition at 10 µg/disc (Moraxella catarrhalis [4]): 8 mm
- zone of inhibition at 10 µg/disc (Moraxella catarrhalis [5]): 9 mm
- zone of inhibition at 10 µg/disc (Moraxella catarrhalis [21]): 9 mm
- zone of inhibition at 10 µg/disc (Moraxella catarrhalis [22]): 7 mm
- zone of inhibition at 10 µg/disc (Moraxella catarrhalis [23]): 7 mm
- zone of inhibition at 10 µg/disc (Moraxella catarrhalis [24]): 7 mm
- zone of inhibition at 10 µg/disc (Moraxella catarrhalis [25]): 8 mm
- zone of inhibition at 10 µg/disc (Moraxella catarrhalis [26]): 8 mm
- MBC (Moraxella catarrhalis [6]): > 500 µg/mL
- MBC (Moraxella catarrhalis [7]): < 15.6 µg/mL
- MBC (Moraxella catarrhalis [8]): < 15.6 µg/mL
- MBC (Moraxella catarrhalis [9]): < 15.6 µg/mL
- MBC (Moraxella catarrhalis [10]): < 15.6 µg/mL
- MBC (Moraxella catarrhalis [11]): < 15.6 µg/mL
- MBC [12]: > 200 µg/mL
- Activity (Escherichia coli [13]): inactive
- Activity (Pseudomonas aeruginosa [14]): inactive
- Activity (Staphylococcus aureus [15]): inactive
- Activity (Enterococcus faecalis [16]): inactive
- Activity (Escherichia coli [17]): inactive
- Activity (Pseudomonas aeruginosa [18]): inactive
- Activity (Staphylococcus aureus [19]): inactive
- Activity (Enterococcus faecalis [20]): inactive
- zone of inhibition at 10 µg/disc (Moraxella catarrhalis [27]): 8 mm

Compound: CC(=O)SC1CC(=O)N1S(=O)(=O)O (racemic)
- inhibition zone (IZ) (Moraxella catarrhalis [1]): inactive
- zone of inhibition at 10 µg/disc (Moraxella catarrhalis [2]): 12 mm
- zone of inhibition at 10 µg/disc (Moraxella catarrhalis [3]): 17 mm
- zone of inhibition at 10 µg/disc (Moraxella catarrhalis [4]): 12 mm
- zone of inhibition at 10 µg/disc (Moraxella catarrhalis [5]): 17 mm
- inhibition zone (IZ) (Moraxella catarrhalis [21]): inactive
- zone of inhibition at 10 µg/disc (Moraxella catarrhalis [22]): 11 mm
- zone of inhibition at 10 µg/disc (Moraxella catarrhalis [23]): 12 mm
- zone of inhibition at 10 µg/disc (Moraxella catarrhalis [24]): 14 mm
- zone of inhibition at 10 µg/disc (Moraxella catarrhalis [25]): 18 mm
- zone of inhibition at 10 µg/disc (Moraxella catarrhalis [26]): 12 mm
- Activity (Escherichia coli [13]): inactive
- Activity (Pseudomonas aeruginosa [14]): inactive
- Activity (Staphylococcus aureus [15]): inactive
- Activity (Enterococcus faecalis [16]): inactive
- Activity (Escherichia coli [17]): inactive
- Activity (Pseudomonas aeruginosa [18]): inactive
- Activity (Staphylococcus aureus [19]): inactive
- Activity (Enterococcus faecalis [20]): inactive
- zone of inhibition at 10 µg/disc (Moraxella catarrhalis [27]): 11 mm
